# Assay results taken from ChEMBL document CHEMBL1275600, “Prophylactic activity of intramuscular peramivir in mice infected with a recombinant influenza A/WSN/33 (H1N1) virus containing the H274Y neuraminidase mutation” (Antimicrob Agents Chemother, 2010).
# The source made the active and inactive calls. The calls are words filed in the database; no cut-off is given here.
# Key:
# [1] = tested on: Influenza A virus; experiment: Antiviral activity against oseltamivir-resistant Influenza A/WSN/33 (H1N1) virus expressing neuraminidase H274Y mutant gene infected in BALB/c mouse assessed as survival of mouse at 45 mg/kg, im administered as single dose; format: functional, organism-based; parameters: dose 45 mg/kg; settings: A/WSN/1933(H1N1)
# Outline: (§1)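 Male BALB/c mice, 6–8 weeks old and 20–25 g, were randomized by weight, 4 per cage, in groups of 12. Drug at 50 mg/ml in saline buffered to pH 3.0 was given by IM hip injection, first dose 1 h before challenge. Mice were infected intranasally under isoflurane with 8 × 10^3 PFU of cell-grown recombinant virus in 30 μl PBS. Mortality was recorded daily for 14 days.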
# [2] = tested on: Influenza A virus; experiment: Antiviral activity against oseltamivir-resistant Influenza A/WSN/33 (H1N1) virus expressing neuraminidase H274Y mutant gene infected in BALB/c mouse assessed as survival of mouse at 90 mg/kg, im administered as single dose; format: functional, organism-based; parameters: dose 90 mg/kg; settings: A/WSN/1933(H1N1); outline: as §1
# [3] = tested on: Influenza A virus; experiment: Antiviral activity against oseltamivir-resistant Influenza A/WSN/33 (H1N1) virus expressing neuraminidase H274Y mutant gene infected in BALB/c mouse assessed as survival of mouse at 45 mg/kg, im once daily for 5 days; format: functional, organism-based; parameters: dose 45 mg/kg; settings: A/WSN/1933(H1N1); outline: as §1
# [4] = tested on: Mus musculus; experiment: Toxicity against oseltamivir-resistant Influenza A/WSN/33 (H1N1) virus expressing neuraminidase H274Y mutant gene infected BALB/c mouse assessed as weight loss at 45 mg/kg, im administered as single dose and measured after 6 days; format: organism-based; parameters: dose 45 mg/kg, route intramuscular; settings: in vivo, 144 h
# Outline: (§2)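 Male BALB/c mice, groups of 12, received IM drug at 50 mg/ml in pH 3.0 buffered saline, starting 1 h before intranasal infection with 8 × 10^3 PFU of recombinant virus. Body weight was monitored daily for 14 days. Mean weight loss was compared across regimens by one-way ANOVA, with uninfected PBS-treated mice as reference.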
# [5] = tested on: Mus musculus; experiment: Toxicity against oseltamivir-resistant Influenza A/WSN/33 (H1N1) virus expressing neuraminidase H274Y mutant gene infected BALB/c mouse assessed as weight loss at 90 mg/kg, im administered as single dose and measured after 14 days; format: organism-based; parameters: dose 90 mg/kg, route intramuscular; settings: in vivo, 336 h; outline: as §2
# [6] = tested on: Mus musculus; experiment: Toxicity against oseltamivir-resistant Influenza A/WSN/33 (H1N1) virus expressing neuraminidase H274Y mutant gene infected BALB/c mouse assessed as weight loss at 45 mg/kg, im once daily for 5 days measured after 14 days; format: organism-based; parameters: dose 45 mg/kg, route intramuscular; settings: in vivo, 336 h; outline: as §2
# [7] = tested on: Influenza A virus; experiment: Antiviral activity against oseltamivir-resistant Influenza A/WSN/33 (H1N1) virus expressing neuraminidase H274Y mutant gene infected in BALB/c mouse assessed as log reduction in lung viral titer at 45 mg/kg, im administered as single dose and measured after 4 days; format: functional, A/WSN/1933(H1N1); settings: route intramuscular
# Outline: (§3)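 Male BALB/c mice received IM drug at 50 mg/ml in pH 3.0 buffered saline, starting 1 h before intranasal infection with 8 × 10^3 PFU of recombinant virus. Subgroups of 4 were sacrificed on day 4. Lungs were homogenized in 2 ml PBS with antibiotics and spun at 600 × g for 10 min. Supernatants were plaque-titrated on MDBK cells in triplicate. Comparison to untreated infected mice used a two-tailed unpaired t test.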
# [8] = tested on: Influenza A virus; experiment: Antiviral activity against oseltamivir-resistant Influenza A/WSN/33 (H1N1) virus expressing neuraminidase H274Y mutant gene infected in BALB/c mouse assessed as log reduction in lung viral titer at 90 mg/kg, im administered as single dose and measured after 4 days; format: functional, A/WSN/1933(H1N1); settings: route intramuscular; outline: as §3
# [9] = tested on: Influenza A virus; experiment: Antiviral activity against oseltamivir-resistant Influenza A/WSN/33 (H1N1) virus expressing neuraminidase H274Y mutant gene infected in BALB/c mouse assessed as log reduction in lung viral titer at 45 mg/kg, im once daily for 5 days; format: functional, A/WSN/1933(H1N1); settings: route intramuscular; outline: as §3
structure (smiles),measurement,setting,value
CCC(CC)[C@H](NC(C)=O)[C@@H]1[C@H](O)[C@@H](C(=O)O)C[C@H]1NC(=N)N [PERAMIVIR ANHYDROUS],Activity,[1],inactive
same,Activity,[2],inactive
same,Activity,[3],inactive
same,Activity,[4],Toxic
same,Activity,[5],Non-toxic
same,Activity,[6],Non-toxic
same,FC,[7],1.5
same,FC,[8],1.5
same,FC,[9],1.5
